Measured values of several laboratories.
Each line is one published result; the experiments were not run side by side.
TEC: Tyrosine-protein kinase Tec (TEC, Homo sapiens, UniProt P42680)
TEC phosphorylated: Tyrosine-protein kinase Tec, phosphorylated (TEC, Homo sapiens, UniProt P42680)

| Compound | target | read-out | action | technique | concentration | quantity | result |
| --- | --- | --- | --- | --- | --- | --- | --- |
| N#CCCc1ccc2c(c1)-c1[nH]c3ccc([N+](=O)[O-])cc3c1CC(=O)N2 | TEC | cell-free assay | – | – | 0.5 µM | remaining signal | 120% |
| Cc1sc(C(=O)NC2COC2)cc1-n1cc(NC(=O)Nc2c(F)cccc2Cl)cn1 | TEC | enzyme activity | inhibitor | – | 10 µM | remaining activity | 91.1% |
| CC(=O)C1=C(C)N(c2cccc(C(F)(F)F)c2)C(=O)N[C@@H]1c1ccc(C#N)nc1 | TEC | binding | – | competition with immobilised ligand | 1 µM | remaining binding | 100% |
| CC(C)(C)c1nc(-c2cccc(NS(=O)(=O)c3c(F)cccc3F)c2F)c(-c2ccnc(N)n2)s1 | TEC | enzyme activity | inhibitor | radiometric | 1 µM | remaining activity | 87% |
| CCCS(=O)(=O)Nc1ccc(F)c(C(=O)c2c[nH]c3ncc(-c4ccc(Cl)cc4)cc23)c1F | TEC | enzyme activity | inhibitor | – | 1 µM | inhibition | < 10% |
| Cc1ccc(NC(=O)c2ccc(C)c(C(F)(F)F)c2)cc1C#Cc1nn(C2CCC(O)CC2)c2ncnc(N)c12 (centres unmarked) | TEC phosphorylated | enzyme activity | inhibitor | – | 10 µM | remaining activity | 24% |
| C[S+]([O-])c1ccc(-c2nc(-c3ccncc3)c(-c3ccc(F)cc3)[nH]2)cc1 (centres unmarked) | TEC | cell-free assay | – | – | 0.5 µM | remaining signal | 113% |
| Cc1ccc(C(=O)Nc2ccc(CN3CCN(C)CC3)c(C(F)(F)F)c2)cc1C#Cc1cnc2cccnn12 | TEC | enzyme activity | – | – | 23.5 nM | remaining activity | 84% |
| O=C(Nc1cnn(-c2csc(C(=O)NC3COC3)c2)c1)Nc1c(F)cccc1Cl | TEC | enzyme activity | inhibitor | – | 5 µM | remaining activity | 97.7% |
| Nc1ncnc2occ(-c3ccc(NC(=O)Nc4cc(C(F)(F)F)ccc4F)cc3)c12 | TEC | cell-free assay | inhibitor | – | 20 µM | remaining signal | 53% |
| CN(C)C(=O)Cn1cc(-c2nc(C3(c4ccc(-c5cnc(N)nc5)cc4)CC3)no2)cn1 | TEC | binding | – | competition with immobilised ligand | 1 µM | remaining binding | 93% |
| CC(C)(O)[C@H]1CC[C@H](Nc2ccc3ncc(-c4cccc(C(F)(F)F)c4)n3n2)CC1 | TEC | enzyme activity | inhibitor | – | 1 µM | remaining activity | 104% |
| CCCOc1ccc([C@@H]2[C@@H](C(=O)O)[C@H](c3ccc4c(c3)OCO4)CN2CC(=O)Nc2c(CC)cccc2CC)cc1 | TEC | binding | – | competition with immobilised ligand | 1 µM | remaining binding | 96% |
| O=C(N[C@@H](C1CC1)C(F)(F)F)c1cc(-c2cnn3cc(-c4ccc(F)cc4)cnc23)cs1 | TEC | enzyme activity | inhibitor | radiometric | 40 nM | inhibition | 0% |
| CC(=O)N1CCC(c2ccc(C(=O)NC3=NCCN3)cc2C(F)(F)F)CC1 | TEC | binding | – | competition with immobilised ligand | 1 µM | remaining binding | 100% |
| O=C1NC(=O)c2cc(Nc3ccc(F)cc3)c(Nc3ccc(F)cc3)cc21 | TEC | cell-free assay | – | – | 0.5 µM | remaining signal | 102% |
| CC(=O)N1CCC(c2ccc(C(=O)NC(=N)N)cc2C(F)(F)F)CC1 | TEC | binding | – | competition with immobilised ligand | 1 µM | remaining binding | 100% |
| Cc1cnc(NC2CCOCC2)nc1-n1cnc(C(=O)NC(CN)c2cc(F)cc(Cl)c2)c1 (centres unmarked) | TEC phosphorylated | enzyme activity | inhibitor | radiometric | 1 µM | remaining activity | 102% |
| Nc1c(C(=O)NCc2ccc(C(=O)NCCCC3CCCCC3)cc2)cnn1-c1ccccc1 | TEC | cell-free assay | – | competition with immobilised ligand | 0.1 µM | remaining binding | 100% |
| COc1cc(Cl)c(C(=O)N[C@@H](CN[C@H]2CC[C@@H](N)CC2)Cc2ccc(C#N)cc2)cc1-c1ccc(CN[C@H](C)c2ccc(C)cc2)o1 | TEC phosphorylated | enzyme activity | inhibitor | – | 1 µM | remaining activity | 90% |
